Experimental data from ChEMBL document CHEMBL1287664, “Synthesis and biological analysis of prostate-specific membrane antigen-targeted anticancer prodrugs” (J Med Chem, 2010).
Active and inactive are the calls of the source. No cut-off for these calls is given here.

Legend:
LNCaP [1] = assay: Cytotoxicity against human LNCAP cells; type: functional, cell-based
Procedure, shortened: (§1)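 LNCaP cells (RPMI 1640, 10% heat-inactivated FBS) were seeded at 50000 cells/well and grown 48 h to monolayers. They were pulsed 2 h at 37 °C with drug (free drugs in DMSO; conjugates in saline, ± 100-fold excess PMPA), then chased 66 h drug-free. Cells were labelled 4 h with [3H]-thymidine, TCA-precipitated, NaOH-solubilised and scintillation-counted. IC50 came from % incorporation vs log concentration.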

LNCaP [2] = assay: Cytotoxicity against human LNCAP cells at 100 pM to 1 uM; type: functional, cell-based; procedure, shortened: as §1
LNCaP [3] = assay: Cytotoxicity against human LNCAP cells after 2 hrs by [3H]thymidine incorporation assay; type: functional, cell-based
Procedure, shortened: (§2)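 LNCaP cells were seeded at 50000 cells/well and grown to monolayers over 48 h. They were exposed to increasing drug concentrations for 2 h at 37 °C, then kept in drug-free medium for 66 h. [3H]-thymidine (1 mCi/mL) was added for 4 h. Cells were TCA-precipitated (5%, 10 min), dissolved in 0.25 N NaOH and scintillation-counted. IC50 came from % incorporation versus log concentration.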

LNCaP [4] = assay: Cytotoxicity against human LNCAP cells after 2 hrs by [3H]thymidine incorporation assay in presence of 100-fold […]; type: functional, cell-based
Procedure, shortened: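 LNCaP monolayers (50000 cells/well, 48 h) received 100-fold excess PMPA to block PSMA sites before the saline-dissolved DUPA conjugate was added. Exposure was 2 h at 37 °C, followed by 66 h in drug-free medium. Viability was read as [3H]-thymidine incorporation (1 mCi/mL, 4 h), TCA-precipitated and scintillation-counted. IC50 came from incorporation versus log concentration.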

[5] = molecular target: Glutamate carboxypeptidase 2 (Homo sapiens) (UniProt Q04609); assay: Displacement of DUPA-99mTc from human prostate-specific membrane antigen in LNCaP cells assessed as relative binding affinity after 2 hrs at 37 degC; type: cell-based
Sequence of Glutamate carboxypeptidase 2 (Homo sapiens) (Q04609 whole entry, looked up): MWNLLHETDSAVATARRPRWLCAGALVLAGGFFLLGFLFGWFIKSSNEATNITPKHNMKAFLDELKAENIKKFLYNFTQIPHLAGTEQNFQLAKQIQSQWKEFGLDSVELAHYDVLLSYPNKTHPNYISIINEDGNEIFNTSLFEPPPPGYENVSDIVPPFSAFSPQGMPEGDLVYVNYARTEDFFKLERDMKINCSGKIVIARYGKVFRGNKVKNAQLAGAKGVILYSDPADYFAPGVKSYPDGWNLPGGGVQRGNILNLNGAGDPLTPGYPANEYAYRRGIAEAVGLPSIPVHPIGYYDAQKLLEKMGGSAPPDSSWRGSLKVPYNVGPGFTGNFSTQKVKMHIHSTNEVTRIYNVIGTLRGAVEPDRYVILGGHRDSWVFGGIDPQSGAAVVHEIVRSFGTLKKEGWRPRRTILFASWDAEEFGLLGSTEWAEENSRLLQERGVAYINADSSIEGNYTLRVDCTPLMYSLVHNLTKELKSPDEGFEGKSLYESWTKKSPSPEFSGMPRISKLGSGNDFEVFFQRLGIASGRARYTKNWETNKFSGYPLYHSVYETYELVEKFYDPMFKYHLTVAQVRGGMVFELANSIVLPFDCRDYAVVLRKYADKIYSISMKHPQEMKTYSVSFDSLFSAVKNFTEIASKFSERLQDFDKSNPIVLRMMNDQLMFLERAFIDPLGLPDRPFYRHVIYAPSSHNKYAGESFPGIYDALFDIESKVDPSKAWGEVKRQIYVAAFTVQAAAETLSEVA

LNCaP [6] = assay: Cytotoxicity against human LNCAP cells at 100 pM to 1 uM after 2 hrs by [3H]thymidine incorporation assay; type: functional, cell-based; procedure, shortened: as §2

CC(=O)O[C@H]1C(=O)[C@@]2(C)[C@H]([C@H](OC(=O)c3ccccc3)[C@]3(O)C[C@H](OC(=O)[C@H](O)[C@@H](NC(=O)c4ccccc4)c4ccccc4)C(C)=C1C3(C)C)[C@]1(OC(C)=O)CO[C@@H]1C[C@@H]2O [PACLITAXEL]
IC50 (LNCaP [1]; Homo sapiens, LNCaP): 0.0223 µM

CC[C@H](C)[C@H](NC(=O)[C@H]1CCCCN1C)C(=O)N(COC(=O)CC(C)C)[C@H](C[C@@H](OC(C)=O)c1nc(C(=O)N[C@@H](Cc2ccc(C)cc2)C[C@H](C)C(=O)O)cs1)C(C)C [TUBULYSIN]
IC50 (LNCaP [1]; Homo sapiens, LNCaP): 0.0025 µM

C[C@]12C=CC(=O)C=C1CC[C@@H]1[C@@H]2[C@@H](O)C[C@@]2(C)[C@H]1CC[C@]2(O)C(=O)CO
Activity (LNCaP [2]): inactive

CC[C@@]1(O)C(=O)OCc2c1cc1n(c2=O)Cc2cc3ccccc3nc2-1
Activity (LNCaP [2]): inactive

CC[C@]1(O)C[C@@H]2CN(CCc3c([nH]c4ccccc34)[C@@](C(=O)OC)(c3cc4c(cc3OC)N(C)[C@H]3[C@@](O)(C(=O)NN)[C@H](O)[C@]5(CC)C=CCN6CC[C@]43[C@@H]65)C2)C1 [DESACETYLVINBLASTINEHYDRAZIDE]
IC50 (LNCaP [1]; Homo sapiens, LNCaP): 0.0122 µM

C[S+]([O-])c1ccc(-c2nc(-c3ccc(F)cc3)c(-c3ccncc3)[nH]2)cc1 (centres undefined)
Activity (LNCaP [2]): inactive

COc1cccc2c1C(=O)c1c(O)c3c(c(O)c1C2=O)C[C@@](O)(C(=O)CO)C[C@@H]3O[C@H]1C[C@H](N)[C@H](O)[C@H](C)O1 [DOXORUBICIN]
IC50 (LNCaP [1]; Homo sapiens, LNCaP): 0.0776 µM

COC[C@H]1OC(=O)c2coc3c2[C@@]1(C)C1=C(C3=O)[C@@H]2CCC(=O)[C@@]2(C)C[C@H]1OC(C)=O
Activity (LNCaP [2]): inactive

CC[C@H](C)[C@H](NC(=O)[C@H]1CCCCN1C)C(=O)N(COC(=O)CC(C)C)[C@H](C[C@@H](OC(C)=O)c1nc(C(=O)N[C@@H](Cc2ccc(C)cc2)C[C@H](C)C(=O)NNC(=O)OCCSSC[C@H](NC(=O)[C@H](Cc2ccccc2)NC(=O)[C@H](Cc2ccccc2)NC(=O)CCCCCCCNC(=O)CC[C@H](NC(=O)N[C@H](CCC(=O)O)C(=O)O)C(=O)O)C(=O)O)cs1)C(C)C
IC50 (LNCaP [3]): 0.024 µM

CC[C@H](C)[C@H](NC(=O)[C@H]1CCCCN1C)C(=O)N(COC(=O)CC(C)C)[C@H](C[C@@H](OC(C)=O)c1nc(C(=O)N[C@@H](Cc2ccc(C)cc2)C[C@H](C)C(=O)NNC(=O)OCCSSC[C@@H](NC(=O)[C@H](Cc2ccccc2)NC(=O)[C@H](CC(=O)O)NC(=O)CC[C@H](NC(=O)CC[C@H](NC(=O)N[C@@H](CCC(=O)O)C(=O)O)C(=O)O)C(=O)O)C(=O)O)cs1)C(C)C
IC50 (LNCaP [3]): 0.005 µM

C[n+]1ccc(-c2cc[n+](C)cc2)cc1
Activity (LNCaP [2]): inactive

CC[C@]1(O)CCN2CCc3c([nH]c4ccccc34)[C@](C(=O)OC)(c3cc4c(cc3OC)N(C)[C@@H]3[C@](O)(C(=O)NNC(=O)OCCSSC[C@H](NC(=O)[C@H](CC(=O)O)NC(=O)[C@@H](N)CNC(=O)[C@H](Cc5ccccc5)NC(=O)[C@H](Cc5ccccc5)NC(=O)CCCCCCNC(=O)CC[C@H](NC(=O)N[C@H](CCC(=O)O)C(=O)O)C(=O)O)C(=O)O)[C@@H](O)[C@@]5(CC)C=CCN6CC[C@@]43[C@@H]65)CC1C2 (some centres undefined)
IC50 (LNCaP [3]): 0.031 µM | Activity (LNCaP [4]): inactive | RBA [5]: 25%

CC1=C[C@H]2O[C@@H]3C[C@H]4OC(=O)/C=C\C=C\C(=O)OCC[C@@H](C)[C@H](O)C(=O)OC[C@@]2(CC1)[C@]4(C)[C@]31CO1 [VERRUCARIN A]
IC50 (LNCaP [1]; lncap): 0.0033 µM

CC1=C[C@H]2O[C@@H]3C[C@H]4OC(=O)/C=C/C=C/C(=O)OCC[C@@H](C)[C@H](OC(=O)OCCSSC[C@H](NC(=O)[C@H](CC(=O)O)NC(=O)[C@@H](N)CNC(=O)[C@H](Cc5ccccc5)NC(=O)[C@H](Cc5ccccc5)NC(=O)CCCCCCNC(=O)CC[C@H](NC(=O)N[C@H](CCC(=O)O)C(=O)O)C(=O)O)C(=O)O)C(=O)OC[C@@]2(CC1)[C@]4(C)[C@]31CO1
Activity (LNCaP [6]): inactive | RBA [5]: 34%

CO[C@@H]1C[C@@H](C[C@H]2CC[C@H](C)[C@H]([C@@H](C)C(=O)O)O2)O[C@]2(O[C@](C)([C@H]3CC[C@@](C)([C@@H]4O[C@@H]([C@H]5O[C@@](O)(CO)[C@H](C)C[C@@H]5C)C[C@@H]4C)O3)C[C@H]2C)[C@@H]1C
Activity (LNCaP [2]): inactive

OCCC#Cc1nc(-c2ccc(F)cc2)c(-c2ccncc2)n1CCCc1ccccc1
Activity (LNCaP [2]): inactive

C=C1[C@@H]2CCC3[C@@](CC[C@@H]4[C@H](C(=O)O)C[C@@H](O[C@@H]5O[C@H](CO)[C@@H](OS(=O)(=O)O)[C@H](OS(=O)(=O)O)[C@H]5OC(=O)CC(C)C)C[C@@]34C)(C2)[C@@H]1O (some centres undefined)
Activity (LNCaP [2]): inactive

CC[C@]1(O)C[C@@H]2CN(CCc3c([nH]c4ccccc34)[C@@](C(=O)OC)(c3cc4c(cc3OC)N(C)[C@H]3[C@@](O)(C(N)=O)[C@H](O)[C@]5(CC)C=CCN6CC[C@]43[C@@H]65)C2)C1 [VINDESINE]
IC50 (LNCaP [1]; Homo sapiens, LNCaP): 0.0095 µM

CC[C@H](C)[C@H](NC(=O)[C@H]1CCCCN1C)C(=O)N(COC(=O)CC(C)C)[C@H](C[C@@H](OC(C)=O)c1nc(C(=O)N[C@@H](Cc2ccc(C)cc2)C[C@H](C)C(=O)NNC(=O)OCCSSC[C@H](NC(=O)[C@H](CC(=O)O)NC(=O)[C@@H](N)CNC(=O)[C@H](Cc2ccccc2)NC(=O)[C@H](Cc2ccccc2)NC(=O)CCCCCCNC(=O)CC[C@H](NC(=O)N[C@H](CCC(=O)O)C(=O)O)C(=O)O)C(=O)O)cs1)C(C)C
IC50 (LNCaP [3]): 0.006 µM | Activity (LNCaP [4]): inactive | RBA [5]: 26%
